# Active and inactive are the calls of the source.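 How the source made its calls, unless noted: active means viability at or below 30% in both replicate assays; inconclusive means viability at or below 30% in just one of the two assays; inactive means the rest.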
# Key:
# [1] = Her2 expression decrease, cell viability multiplex – SKBR3 breast tumor cells, AlphaScreen, ATP viability, primary screen (AID 461;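 active means Her2 level under about 52% in both replicate screens, with viability over 70% of control, limit read from the data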;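 on Her2 level: lower value means less Her2 protein in the cells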;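 on viability: percent of carrier control wells set as 100% viability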); conditions: SKBR3 Her2 protein level, 18-24 h, measured here: SKBR3 viability, ATP luminescence, at 10 µM
# [2] = target: Receptor tyrosine-protein kinase erbB-2 (Homo sapiens) (UniProt P04626); assay: as above; conditions: 18-24 h, at 10 µM, stronger effect = lower value
# Receptor tyrosine-protein kinase erbB-2 (Homo sapiens), sequence (P04626 whole entry, looked up): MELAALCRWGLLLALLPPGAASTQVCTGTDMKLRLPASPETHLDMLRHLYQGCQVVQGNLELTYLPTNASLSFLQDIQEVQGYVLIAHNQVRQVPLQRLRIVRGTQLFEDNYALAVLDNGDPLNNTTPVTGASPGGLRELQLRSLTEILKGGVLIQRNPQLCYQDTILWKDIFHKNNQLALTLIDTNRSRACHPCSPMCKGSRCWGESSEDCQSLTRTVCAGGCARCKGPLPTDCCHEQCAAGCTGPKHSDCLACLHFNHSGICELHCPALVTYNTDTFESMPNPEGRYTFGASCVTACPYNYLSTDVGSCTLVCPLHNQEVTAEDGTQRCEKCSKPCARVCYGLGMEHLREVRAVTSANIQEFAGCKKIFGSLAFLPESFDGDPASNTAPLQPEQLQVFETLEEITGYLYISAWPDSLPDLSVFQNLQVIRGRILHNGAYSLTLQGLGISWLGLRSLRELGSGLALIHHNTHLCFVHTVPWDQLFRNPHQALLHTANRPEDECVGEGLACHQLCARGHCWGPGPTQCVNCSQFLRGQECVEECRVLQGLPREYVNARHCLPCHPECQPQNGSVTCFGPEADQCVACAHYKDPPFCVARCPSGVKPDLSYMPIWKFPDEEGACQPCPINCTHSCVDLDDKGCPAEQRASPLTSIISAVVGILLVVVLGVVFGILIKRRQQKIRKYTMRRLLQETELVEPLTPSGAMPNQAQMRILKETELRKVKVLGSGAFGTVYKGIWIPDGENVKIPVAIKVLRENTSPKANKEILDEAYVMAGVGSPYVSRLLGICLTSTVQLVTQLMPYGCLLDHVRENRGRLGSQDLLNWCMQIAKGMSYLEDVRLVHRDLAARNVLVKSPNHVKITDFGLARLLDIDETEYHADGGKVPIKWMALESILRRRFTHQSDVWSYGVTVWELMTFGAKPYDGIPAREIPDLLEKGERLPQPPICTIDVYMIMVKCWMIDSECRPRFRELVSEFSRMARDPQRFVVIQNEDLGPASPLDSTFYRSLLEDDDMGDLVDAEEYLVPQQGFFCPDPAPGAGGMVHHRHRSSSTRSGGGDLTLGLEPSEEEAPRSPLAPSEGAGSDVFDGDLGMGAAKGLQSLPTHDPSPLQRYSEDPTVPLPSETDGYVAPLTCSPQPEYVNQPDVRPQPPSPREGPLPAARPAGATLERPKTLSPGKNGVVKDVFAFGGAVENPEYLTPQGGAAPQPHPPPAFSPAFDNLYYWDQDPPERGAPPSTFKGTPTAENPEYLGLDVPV
# [3] = reduced viability of SK-BR-3 breast cancer cells – cell-based, 24 h, human, pilot screen (AID 572;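 active means viability at or below 10% of carrier control in both of two separate runs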;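 further: compound exposure lasted between 18 and 24 h rather than exactly 24 h; 100% = carrier-treated control wells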); conditions: SK-BR-3 viability, CellTiter-Glo luminescence, at 10 µM, stronger effect = lower value
# [4] = HUVEC growth inhibition – cell-based, human, primary screen (AID 575); conditions: HUVEC proliferation, CellTiter-Glo luminescence, 72 h; at 10 µM; stronger effect = lower value;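 further: 100% = median of untreated cell wells with 0.1% DMSO on each plate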
# Outline: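 Assay system: Primary human umbilical vein endothelial cells | Quantity: 1250 cells per well | Medium: Supplemented EBM, 2% fetal bovine serum | Detection: CellTiter-Glo luminescence measuring cellular ATP | Read-out: % viability vs DMSO wells | Plate: Collagen-coated 384-well format | Times: 72 h exposure, 37 °C, 5% CO2, 30 min RT equilibration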
# [5] = H69AR cell proliferation blockers – human, duplicate replicates, primary screen (AID 580;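 active means viability at or under a set limit in both replicates, limit being median viability minus 3 SD, cut at about 48% in these data, passing the limit was not always enough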;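 further: 100% = mean luminescence of untreated wells and 0% = no signal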); conditions: H69AR lung tumor cells viability, ATP luminescence, 72 h; at 10 µM; stronger effect = lower value
# [6] = MRP1 drug-resistance reversers in H69AR cells – cell-based, doxorubicin co-treatment, pilot screen (AID 601;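 active means viability loss from added drug above about 55%, and viability with drug at most 40%, in both replicates, limit read from the data, passing the limit was not always enough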); conditions: CellTiter-Glo, 72 h, at 10 µM; for differential viability (reversal): stronger effect = higher value
# [7] = yeast transport mutant growth inhibition pilot in 384-well plates, post-Golgi transport modulator project (AID 636; in the data active means inhibition above about 31%); conditions: absorbance 615 nm, about 18 h, stronger effect = higher value
# [8] = growth suppression of yeast trafficking mutant, preliminary HTS, modulators of trafficking downstream of Golgi apparatus project, 1536-format plate, OD 615 nm (AID 637; in the data active means inhibition above about 30%); conditions: yeast transport mutant growth, absorbance 615 nm, 18 h; stronger effect = higher value
# [9] = H69AR cells + 2 uM doxorubicin, measured here: viability with 2 uM doxorubicin, stronger effect = lower value
# [10] = H69AR cells, compound alone cytotoxicity
Compound,viability [1] [%],Her2 level [2],viability [3],viability [4],viability [5],differential viability (reversal) ([6]; H69AR cells + 2 uM doxorubicin),"viability [6, 9] [%]","viability [6, 10] [%]",inhibition [7],inhibition [8]
c1ccc(-n2ncc3c(N4CCCCC4)ncnc32)cc1,105,90.5% (inactive),105% (inactive),59.4% (inactive),70% (inactive),4.94% (inactive),65.1,70,-3.6% (inactive),-4.17% (inactive)
Cc1cc(NC(=O)CSc2nnc(COc3cccc(C)c3C)n2Cc2ccco2)no1,102,94% (inactive),102% (inactive),97.5% (inactive),104% (inactive),19.5% (inactive),85,104,-4.59% (inactive),-0.79% (inactive)
Cc1ccc(NC(=O)CN2CC(C)SC2=NC2CCCCC2)cc1 (stereo not given),84.5,113% (inactive),84.5% (inactive),96% (inactive),83.9% (inactive),0.935% (inactive),83,83.9,-6.8% (inactive),1.94% (inactive)
COc1ccc(N(CC(=O)N2CCN(Cc3ccc4c(c3)OCO4)CC2)S(C)(=O)=O)cc1OC,106,89.5% (inactive),106% (inactive),108% (inactive),96.2% (inactive),9.96% (inactive),86.2,96.2,-8.67% (inactive),-2.58% (inactive)
CCn1c(=O)n(CC(=O)N(C)Cc2ccccc2)c(=O)c2ccccc21,110,93.5% (inactive),110% (inactive),75.7% (inactive),91.8% (inactive),1.03% (inactive),90.8,91.8,1.18% (inactive),-0.48% (inactive)
CC1Oc2ccccc2N(CC(=O)N(Cc2ccccc2)Cc2ccccn2)C1=O (stereo not given),108,100% (inactive),108% (inactive),110% (inactive),88.6% (inactive),-1.47% (inactive),90.1,88.6,-5.54% (inactive),-10% (inactive)
CN=Cc1cc(-c2ccccc2)sc1O,82,102% (inactive),82% (inactive),102% (inactive),90% (inactive),13% (inactive),77,90,0.41% (inactive),32.7% (active)
CSc1ccc(-c2nc(CSCC(=O)N3CCOCC3)c(C)o2)cc1,102,91% (inactive),102% (inactive),85.2% (inactive),103% (inactive),6.36% (inactive),97.1,103,-0.67% (inactive),-2.26% (inactive)
COCc1ccccc1Cn1cnc2c1c(=O)n(C)c(=O)n2C,99,77.5% (inactive),99% (inactive),85.8% (inactive),101% (inactive),8.8% (inactive),92.7,101,-5% (inactive),0.49% (inactive)
Cc1cc(C)n(CC(=O)n2c3c(c4ccccc42)CCCC3)n1,116,117% (inactive),116% (inactive),75.3% (inactive),74.4% (inactive),-6.97% (inactive),81.4,74.4,-5.53% (inactive),3.77% (inactive)
CCC(C)NC(=O)C1CCCN(S(=O)(=O)c2ccc(-n3cnnn3)cc2)C1 (stereo not given),109,104% (inactive),109% (inactive),104% (inactive),103% (inactive),14.5% (inactive),88.6,103,-2.97% (inactive),-10% (inactive)
COc1ccc(-n2c(SCCC(=O)O)nnc2-c2ccncc2)cc1,96,96% (inactive),96% (inactive),97% (inactive),96.7% (inactive),0.675% (inactive),96.1,96.7,-3.42% (inactive),0.32% (inactive)
O=C(c1ccco1)N1CCN(S(=O)(=O)c2ccc3c(c2)CCN3C(=O)C2CCC2)CC1,81.5,130% (inactive),81.5% (inactive),101% (inactive),95.6% (inactive),11.7% (inactive),83.9,95.6,-1.71% (inactive),-6.5% (inactive)
Cc1cccc(NC(=O)c2cc3n(n2)C(C(F)(F)F)CC(c2ccc4c(c2)OCO4)N3)c1 (stereo not given),113,68.5% (inactive),113% (inactive),56.9% (inactive),73.9% (inactive),-6.35% (inactive),80.2,73.9,-0.53% (inactive),1.61% (inactive)
CCOc1cc(C2C(C(=O)OC(C)C)=C(C)N=C3SCCC(=O)N32)ccc1OC(C)=O (stereo not given),93,78.5% (inactive),93% (inactive),96.5% (inactive),93.3% (inactive),3.33% (inactive),89.9,93.3,-2.89% (inactive),2.18% (inactive)
O=C(Nc1ccc2c(c1)OCO2)c1nn(-c2ccccc2)c(=O)c2ccccc12,108,81% (inactive),108% (inactive),72.8% (inactive),74.7% (inactive),-4.67% (inactive),79.4,74.7,-1.43% (inactive),1.75% (inactive)
O=C(O)CCC(=O)c1c[nH]c2ccccc12,88,114% (inactive),88% (inactive),88.4% (inactive),95.6% (inactive),-5.4% (inactive),101,95.6,1.47% (inactive),-4.76% (inactive)
CC(C)Cn1c(N)c(C(=O)COC(=O)c2cc(-c3ccco3)nc3ccccc23)c(=O)n(C)c1=O,78.5,80% (inactive),78.5% (inactive),66.8% (inactive),89.3% (inactive),-1.72% (inactive),91.1,89.3,-4.32% (inactive),-6.67% (inactive)
Cc1ccccc1-n1nnnc1SCC(=O)Nc1ccc(S(=O)(=O)N2CCCC2)cc1,70.5,100% (inactive),70.5% (inactive),94.6% (inactive),85% (inactive),-2.96% (inactive),88,85,0.53% (inactive),2.1% (inactive)
N#CCCN(C(=O)Nc1ccc(Cl)cc1)c1ccccc1,94,111% (inactive),94% (inactive),113% (inactive),105% (inactive),9.02% (inactive),95.5,105,-2% (inactive),0% (inactive)
CC(C(=O)NC1CCCCCC1)N(c1ccccc1)S(C)(=O)=O (stereo not given),112,97.5% (inactive),112% (inactive),114% (inactive),109% (inactive),6.19% (inactive),103,109,-2.24% (inactive),2.79% (inactive)
CCOCCc1nnc(NC(=O)c2ccc(OC)c(OC)c2)s1,107,86% (inactive),107% (inactive),62.8% (inactive),94.4% (inactive),-1.97% (inactive),96.4,94.4,-6.4% (inactive),-3.39% (inactive)
CCOC(=O)c1ccc2nc(C)c3c(c2c1)OC(C)C3 (stereo not given),92,124% (inactive),92% (inactive),97.1% (inactive),87.9% (inactive),11% (inactive),76.9,87.9,-2.6% (inactive),-5.67% (inactive)
O=C(CSCc1cnn(-c2ccccc2)c1-n1cccc1)NCC1CCCO1 (stereo not given),97.5,85% (inactive),97.5% (inactive),94.1% (inactive),93.7% (inactive),-10.7% (inactive),104,93.7,-4.59% (inactive),-2.7% (inactive)
O=C(c1ccc(Cl)c(F)c1F)N1CCCC1,88.5,106% (inactive),88.5% (inactive),98.4% (inactive),102% (inactive),11.3% (inactive),90.7,102,-1.67% (inactive),-10.2% (inactive)
COc1ccccc1-n1c(C)nnc1SCC(N)=O,127,113% (inactive),127% (inactive),101% (inactive),91.6% (inactive),13.9% (inactive),77.7,91.6,-5.33% (inactive),-0.65% (inactive)
COc1ccc(N=c2scc(-c3ccc(S(=O)(=O)N4CCOCC4)cc3)n2CCCO)cc1,85.5,80.5% (inactive),85.5% (inactive),96.4% (inactive),72.8% (inactive),37.2% (inactive),35.6,72.8,1.67% (inactive),-8.5% (inactive)
COC(=O)c1ccc(COc2ncnc3c(Cl)cc(Cl)cc23)o1,102,100% (inactive),102% (inactive),95.4% (inactive),85.9% (inactive),18.5% (inactive),67.4,85.9,-8.16% (inactive),-2.73% (inactive)
